Screening data (PubChem BioAssay)
An excerpt weighted towards active compounds, which were near 2.3% of everything screened.
TRPC4 block = blocks the mouse TRPC4 cation channel; AID 2247; Q9QUQ5; B-score at 10 µM; 300,000 tested, 0.39% active; HEK293 TRPC4beta/mu-opioid, DAMGO-evoked Fluo4 calcium flux; hits give low values;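 active = B-score over 3 SD under the library average, no early fluorescence shift, positive overall ratio signal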
Target sequence (Q9QUQ5 whole entry, looked up): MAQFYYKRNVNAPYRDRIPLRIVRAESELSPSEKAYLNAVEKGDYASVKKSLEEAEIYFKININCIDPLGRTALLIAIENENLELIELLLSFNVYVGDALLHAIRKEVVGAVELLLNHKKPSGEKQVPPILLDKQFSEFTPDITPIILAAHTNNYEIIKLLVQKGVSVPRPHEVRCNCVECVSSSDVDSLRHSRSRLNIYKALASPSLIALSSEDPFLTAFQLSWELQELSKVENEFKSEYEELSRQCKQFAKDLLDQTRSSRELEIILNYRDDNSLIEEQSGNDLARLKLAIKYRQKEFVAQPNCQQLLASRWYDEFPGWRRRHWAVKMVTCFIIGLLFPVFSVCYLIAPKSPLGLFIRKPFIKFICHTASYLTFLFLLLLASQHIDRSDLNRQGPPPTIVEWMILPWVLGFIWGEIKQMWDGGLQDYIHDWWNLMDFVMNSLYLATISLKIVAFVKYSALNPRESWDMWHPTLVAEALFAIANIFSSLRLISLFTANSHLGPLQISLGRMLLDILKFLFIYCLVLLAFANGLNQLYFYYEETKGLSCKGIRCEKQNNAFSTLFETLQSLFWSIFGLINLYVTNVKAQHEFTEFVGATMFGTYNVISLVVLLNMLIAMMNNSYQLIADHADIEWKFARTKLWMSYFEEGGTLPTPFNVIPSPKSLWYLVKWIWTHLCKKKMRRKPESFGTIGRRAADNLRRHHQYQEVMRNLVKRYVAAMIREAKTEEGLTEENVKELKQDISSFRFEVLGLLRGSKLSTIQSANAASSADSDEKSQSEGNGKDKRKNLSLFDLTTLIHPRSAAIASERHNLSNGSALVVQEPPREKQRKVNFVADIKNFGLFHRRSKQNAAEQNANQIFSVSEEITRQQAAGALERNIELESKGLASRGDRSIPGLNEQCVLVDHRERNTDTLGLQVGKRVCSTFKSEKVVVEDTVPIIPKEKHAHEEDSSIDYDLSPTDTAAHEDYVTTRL
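Assay system: TRPC4beta/mu-opioid receptor HEK293 cell line; compound dosing: single concentration per test compound; detection: Fluo4 Ca2+ flux fluorescence; evaluation: per-well B score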
TRPC6 activator = activators of mouse TRPC6 channel; HEK293-TRPC6 membrane potential dye fluorescence; hits give high values; B-score at 10 µM; 310,000 tested, 0.13% active;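 active = B-score of the integrated fluorescence ratio above library mean plus 3 SD, and starting fluorescence ratio within library mean plus 5 SD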;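 note: higher score means more depolarization so channel activation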
TRPC4 agonist = TRPC4 (mouse) channel activation. Q9QUQ5. HEK293 TRPC4beta/mu-opioid, Fluo4 calcium fluorescence; hits give high values. B-score at 10 µM. 310,000 tested, 0.49% active. AID 2237;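 active = B-score above 5 SD of library B-scores, and initial fluorescence ratio not above library mean plus 5 SD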;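 note: positive B-score marks a calcium rise read as TRPC4 activation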
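Technique: kinetic Fluo4 calcium fluorescence; Test system: TRPC4beta and mu-opioid receptor HEK293 stable cells; Measure: B-scored integrated calcium fluorescence ratio; Benchmarks: low control buffer alone, high control maximal DAMGO; Schedule: 45 min room-temperature Fluo4 loading, 110 s read.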
TRPC6 inh = mouse TRPC6 channel inhibition | HEK293-TRPC6, membrane potential dye, ACh-evoked depolarization; hits give low values | Q61143 | B-score at 10 µM | 310,000 tested, 1.1% active;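 active = B-score under library mean minus 3 SD, initial fluorescence not abnormally high, positive integrated signal ratio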;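 note: B-score derived from integrated fluorescence ratio over the kinetic read; more negative B-score means stronger inhibition of depolarization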
TRPC4 PAM = allosterically enhances the mouse TRPC4 cation channel; Q9QUQ5; HEK293 TRPC4beta/mu-opioid, DAMGO EC20, Fluo-4 Ca2+ flux; hits give high values; B-score at 10 µM; 310,000 tested, 0.42% active; AID 2227;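 active = B-score of calcium response area above 5 SD of library B-scores, with initial fluorescence ratio within 5 SD of library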
Each line names hits and unclear results; the compound was inactive in the other large screens.

CCc1ccc(NC(=S)N(CCCN2CCN(C)CC2)Cc2cccs2)cc1	TRPC4 PAM 10
Cc1cccnc1NC(=O)C(c1ccccc1)c1ccccc1	none
COc1ccc(CC(=O)Nc2cc(Cl)ccc2N2CCCC2)cc1	none
NC(=O)c1ncc(C(F)(F)F)cc1Oc1ccc(C(F)(F)F)cc1	none
CCCCn1c(NCc2ccccc2O)nc2ccccc21	none
CCOC(=O)C1(Cc2ccccc2C)CCCN(Cc2ccc(NC(C)=O)cc2)C1 (stereo unspecified)	TRPC4 block -9
COc1cc(S(=O)(=O)N2CCC(N3CCCCC3)CC2)ccc1-n1cnnn1	TRPC4 PAM 17
COc1ccc(CNCCC(c2ccccc2)c2ccc3c(c2)OCO3)cc1 (stereo unspecified)	TRPC4 agonist 125
COc1ccc(C2=NN(C(=O)c3ccccc3)C(c3ccc(OC)c(OC)c3)C2)c(O)c1 (stereo unspecified)	TRPC4 block -7
O=C(CNC(=S)N(Cc1ccccc1)Cc1cccnc1)NC1CCCC1	none
O=[N+]([O-])c1ccccc1OCCCN1CCc2ccccc2C1	none
Cc1ccc(-n2cccn2)c(CN2CCC(CO)(CCc3ccccc3)CC2)c1	TRPC4 agonist 56
Cc1nc2ccccc2c(=O)n1/N=C/c1ccc(F)cc1	none
CCC(C)(C)NC(=O)C(c1ccccc1F)N(Cc1ccco1)C(=O)Cn1nnc2ccccc21 (stereo unspecified)	TRPC6 activator 44
COc1ccccc1C(=O)OC1CCCN(C)C1 (stereo unspecified)	TRPC4 PAM 10
O=C(Nc1cccc2ncccc12)c1cccc(Br)c1	TRPC4 PAM 14
N#Cc1ccsc1NC(=O)C1CCCN1S(=O)(=O)c1cccs1 (stereo unspecified)	none
COc1ccc(-c2n[nH]c(C)c2-c2ccc(Cl)cc2)c(O)c1	none
Nc1cc(N2CCCCC2)c([N+](=O)[O-])cc1Cl	TRPC4 block -6
Cc1cccc(OCCOCCN2CCNCC2)c1C	TRPC4 agonist 133
Cc1ccc(NC2(C#N)C(=O)Nc3ccccc32)cc1C (stereo unspecified)	none
CCOc1ccc(-n2c(SCC(=O)O)nc3sc4c(c3c2=O)CCCC4)cc1	TRPC4 PAM 16
CNC(=S)N(CCN(C)C)Cc1cc2cc3c(cc2[nH]c1=O)OCO3	none
Cc1nn(-c2ccccc2)c(Cl)c1CN(C(=O)CCl)c1ccc(Cl)cc1	TRPC4 block -7
Cc1ccc(C)c(-n2cc(CNCCc3cnccn3)c(-c3ccccc3)n2)c1	TRPC4 agonist 108
CC1CCCCC12NC(=O)N(CC(=O)NCCc1ccccn1)C2=O (stereo unspecified)	none
O=C(Cc1ccccc1[N+](=O)[O-])OCc1cccc([N+](=O)[O-])c1	TRPC4 block -6
COCCN1C(=O)C(=O)/C(=C(/O)c2ccc(C)cc2)C1c1ccccn1 (stereo unspecified)	none
O=C(O)c1ccc(N=Nc2c(O)ccc3ncccc23)cc1	none
CCOC(=O)C1(CCOC)CCN(C(=O)Cc2ccc3ccccc3c2)CC1	none
CCOC(=O)Cn1c2c(c(=N)c3c1CCC3)CCC2	none
Nc1ccc(C23CC4CC(CC(CO)(C4)C2)C3)cc1	none
CC1CC(C)CN(CCCNC(=O)C2CCCN(c3ncnc4c3nc3n4CCCCC3)C2)C1 (stereo unspecified)	TRPC4 PAM 18
O=C(Nc1ccc2nc3n(c(=O)c2c1)CCCCC3)C(=O)N1CCN(c2ccccc2F)CC1	none
COc1ccc(Nc2ccc3c(c2)=NC2(CCCCC2)[N+]=3[O-])cc1	none
CCOC(=O)C1(CCOc2ccccc2)CCN(Cc2ccc(CO)o2)CC1	none
Cc1c(Cl)ccc(S(=O)(=O)NCCCn2ccnc2)c1Cl	TRPC4 agonist 50
CCCn1nnnc1NCc1ccccc1OCc1cccs1	none
CCC(C)NC(=O)COCc1cc(-c2ccc3c(c2)OCO3)on1 (stereo unspecified)	none
CCOc1nc(C)cc(C)c1S(=O)(=O)c1cccc(C)c1	TRPC4 PAM 19
Cc1ccc2c(c1)N(C(=O)CCC(=O)Nc1ccccc1Br)CC(C)O2 (stereo unspecified)	TRPC4 block -9
Cc1ccc(O)c(NC(=O)c2cc3nc4c(c(C(F)(F)F)n3n2)CCc2ccccc2-4)c1	none
CC(COc1ccccc1)N1CCC(CO)(Cc2ccccc2)CC1 (stereo unspecified)	TRPC4 block -9
NS(=O)(=O)c1ccc(Nc2nc(-c3ccc(O)cc3O)cs2)cc1	TRPC4 block -6
O=[N+]([O-])c1ncccc1OCc1ccccc1Br	none
CCN(CC)C(=O)c1ccc(NS(=O)(=O)c2ccc3[nH]c(=O)[nH]c3c2)cc1	none
Cn1cccc1C(=O)N/N=C/c1c(Cl)cccc1Cl	none
Cc1sc(NC(=O)c2ccco2)c(C(c2ccc(F)cc2)N2CCN(C)CC2)c1C (stereo unspecified)	TRPC4 PAM 34
O=C(O)CCC(=O)NCCn1c(-c2ccccc2)csc1=Nc1ccccc1	none
NCCNC(=O)c1c(O)c2cccc3c2n(c1=O)CCC3	TRPC4 agonist 104
O=C(NC(Nc1nc2ccc([N+](=O)[O-])cc2s1)(C(F)(F)F)C(F)(F)F)c1ccccc1Cl	TRPC6 activator 14, TRPC6 inh -6.9
CC(=O)N(c1ccc(Cl)cc1)c1c[nH]c2ccccc12	TRPC4 block -6
CN(C(=O)CSc1nc(-c2ccc(C(C)(C)C)cc2)c(C#N)c(=O)[nH]1)C1CCCCC1	TRPC4 block -6
COc1ccc(C2C(C#N)=C(N)N(c3sc4c(c3C#N)CCCC4)C3=C2C(=O)CC(C)(C)C3)cc1OC (stereo unspecified)	none
CN(CCc1ccccn1)C1CC(=O)N(c2ccc(Cl)cc2)C1=O (stereo unspecified)	TRPC4 agonist 148
O=C(COC(=O)C12CC3CC(CC(C3)C1)C2)Nc1nccs1	none
Cc1cc(C)c2nc(N(CCN(C)C)C(=O)c3ccc(S(=O)(=O)N(C)CC4CCCO4)cc3)sc2c1 (stereo unspecified)	none
O=C(C[N+]1(CC#Cc2ccccc2)CCCCC1)c1ccc(Cl)cc1	TRPC4 block -6
CCC1CCCCN1C(=O)c1sc2nc(C)nc(N(CC)CC)c2c1C (stereo unspecified)	none
Cc1ccccc1CN1N=C(/C=C/c2ccccc2)CCC1=O	TRPC4 PAM 14
CCOc1ccc(-n2c(SCC(=O)Nc3nccs3)nnc2-c2ccoc2C)cc1	none
c1ccc2c(N3CCCCC3)nc(N3CCCC3)nc2c1	none
